According to ChEMBL document CHEMBL1155415, “Synthesis, characterization, and in vitro antimicrobial activities of 5-alkenyl/hydroxyalkenyl-2-phenylamine-1,3,4-oxadiazoles and thiadiazoles” (2010):
≈ marks a conversion by molar mass, not a printed value.

Tests used:
Format in all cases: functional
[1] = test system: Staphylococcus aureus; experiment: Antibacterial activity against Staphylococcus aureus ATCC 25923 after 24 hrs by disc diffusion method
Outline: (§1)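 Agar disc diffusion. A standard inoculum of […] c.f.u./ml (0.5 McFarland) was spread evenly on agar. 6 mm Whatman no. 1 paper discs, dry-heat sterilized (140 °C, 1 h), were soaked in test compound and placed on nutrient agar. Plates were inverted and incubated 24 h at 37 °C. Read-out: diameter of the inhibition zone.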

[2] = test system: Streptococcus pyogenes; experiment: Antibacterial activity against Streptococcus pyogenes after 24 hrs by disc diffusion method; outline: as §1
[3] = test system: Klebsiella pneumoniae; experiment: Antibacterial activity against Klebsiella pneumoniae after 24 hrs by two fold dilution technique
Outline: (§2)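 Broth dilution MIC. Nutrient broth held log two-fold serial dilutions of compound and was inoculated with about 5 × 10⁵ c.f.u./ml of actively dividing bacteria. Incubation was 24 h at 37 °C, with growth checked visually and spectrophotometrically. MIC is the lowest concentration arresting growth.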

[4] = test system: Pseudomonas aeruginosa; experiment: Antibacterial activity against Pseudomonas aeruginosa ATCC 27853 after 24 hrs by two fold dilution technique; conditions: ATCC 27853, 24 h; outline: as §2
[5] = test system: Klebsiella pneumoniae; experiment: Antibacterial activity against Klebsiella pneumoniae after 18 to 24 hrs
[6] = test system: Staphylococcus aureus; experiment: Antibacterial activity against Staphylococcus aureus ATCC 25923 after 24 hrs by two fold dilution technique; conditions: ATCC 25923, 24 h; outline: as §2
[7] = test system: Aspergillus fumigatus; experiment: Antifungal activity against Aspergillus fumigatus after 48 hrs by two fold dilution technique
Outline: (§3)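 Broth MIC. Broth with log two-fold serial dilutions of compound was inoculated with about 1.6 × 10⁴–6 × 10⁴ c.f.u./ml of fungus and incubated 48 h at 35 °C. MIC is the lowest concentration arresting fungal growth.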

[8] = test system: Trichophyton mentagrophytes; experiment: Antifungal activity against Trichophyton mentagrophytes after 48 hrs by two fold dilution technique; outline: as §3
[9] = test system: Candida albicans; experiment: Antifungal activity against Candida albicans after 48 hrs by two fold dilution technique; outline: as §3
[10] = test system: Pseudomonas aeruginosa; experiment: Antibacterial activity against Pseudomonas aeruginosa ATCC 27853 after 24 hrs by disc diffusion method; outline: as §1
[11] = test system: Candida albicans; experiment: Ratio of MFC to MIC for Candida albicans
Outline: (§4)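 MFC: 0.1 ml from each MIC tube was spread on agar and colonies were counted after 48 h at 35 °C. MFC is the lowest concentration killing 99.9% of the inoculum. The MFC/MIC ratio was then calculated to classify activity as fungistatic or fungicidal.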

[12] = test system: Streptococcus pyogenes; experiment: Antibacterial activity against Streptococcus pyogenes after 18 to 24 hrs
[13] = test system: Trichophyton mentagrophytes; experiment: Ratio of MFC to MIC for Trichophyton mentagrophytes; outline: as §4
[14] = test system: Escherichia coli; experiment: Antibacterial activity against Escherichia coli ATCC 25922 after 24 hrs by two fold dilution technique; conditions: ATCC 25922, 24 h; outline: as §2
[15] = test system: Klebsiella pneumoniae; experiment: Antibacterial activity against Klebsiella pneumoniae after 24 hrs by disc diffusion method; outline: as §1
[16] = test system: Streptococcus pyogenes; experiment: Antibacterial activity against Streptococcus pyogenes after 24 hrs by two fold dilution technique; outline: as §2
[17] = test system: Talaromyces marneffei; experiment: Antifungal activity against Penicillium marneffei after 48 hrs by two fold dilution technique; outline: as §3
[18] = test system: Aspergillus fumigatus; experiment: Antifungal activity against Aspergillus fumigatus after 48 hrs by disk diffusion method
Outline: (§5)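 Agar well diffusion with compounds in DMSO. The dish was lawned with a saline spore suspension, excess decanted, and dried 1 h at 37 °C. Wells were punched. Read-out: inhibition zone in mm. Griseofulvin served as standard and DMSO as negative control.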

[19] = test system: Escherichia coli; experiment: Antibacterial activity against Escherichia coli ATCC 25922 after 18 to 24 hrs
[20] = test system: Staphylococcus aureus; experiment: Antibacterial activity against Staphylococcus aureus ATCC 25923 after 18 to 24 hrs
[21] = test system: Trichophyton mentagrophytes; experiment: Antifungal activity against Trichophyton mentagrophytes after 48 hrs by disk diffusion method; outline: as §5
[22] = test system: Pseudomonas aeruginosa; experiment: Antibacterial activity against Pseudomonas aeruginosa ATCC 27853 after 18 to 24 hrs
[23] = test system: Escherichia coli; experiment: Antibacterial activity against Escherichia coli ATCC 25922 after 24 hrs by disc diffusion method; outline: as §1
[24] = test system: Aspergillus fumigatus; experiment: Ratio of MFC to MIC for Aspergillus fumigatus; outline: as §4
[25] = test system: Candida albicans; experiment: Antifungal activity against Candida albicans after 48 hrs by disk diffusion method; outline: as §5
[26] = test system: Talaromyces marneffei; experiment: Antifungal activity against Penicillium marneffei after 48 hrs by disk diffusion method; outline: as §5
[27] = test system: Talaromyces marneffei; experiment: Ratio of MFC to MIC for Penicillium marneffei; outline: as §4

SMILES	diameter of the inhibition zone (DIZ) [1] [mm]	diameter of the inhibition zone (DIZ) [2] [mm]	MIC [3] [µg/mL]	MIC [4] [µg/mL]	MBC [5] [µg/mL]	MFC [7] [µg/mL]	MIC [7] [µg/mL]	MFC [8] [µg/mL]	MIC [8] [µg/mL]	MFC [9] [µg/mL]	MIC [9] [µg/mL]	Ratio [11]	MFC [17] [µg/mL]	MIC [17] [µg/mL]	diameter of the inhibition zone (DIZ) [18] [mm]	diameter of the inhibition zone (DIZ) [21] [mm]	Ratio [24]	diameter of the inhibition zone (DIZ) [25] [mm]	diameter of the inhibition zone (DIZ) [26] [mm]	Ratio [27]	also measured
C=CCCCCCCCCc1nnc(Nc2ccccc2)s1	13.1	13.5	25 (≈ 79.2 µM)	12.5 (≈ 39.6 µM)	50 (≈ 158 µM)	100 (≈ 317 µM)	25 (≈ 79.2 µM)	50 (≈ 158 µM)	25 (≈ 79.2 µM)	50 (≈ 158 µM)	25.5 (≈ 80.8 µM)	2	100 (≈ 317 µM)	25 (≈ 79.2 µM)	16.5	14.1	4	19.5	10.2	4	MIC [6]: 12.5 µg/mL (≈ 39.6 µM); diameter of the inhibition zone (DIZ) [10]: 17.2 mm; MBC [12]: 50 µg/mL (≈ 158 µM); Ratio [13]: 2; MIC [14]: 25 µg/mL (≈ 79.2 µM); diameter of the inhibition zone (DIZ) [15]: 12.8 mm; MIC [16]: 25 µg/mL (≈ 79.2 µM); MBC [19]: 100 µg/mL (≈ 317 µM); MBC [20]: 25 µg/mL (≈ 79.2 µM); MBC [22]: 25 µg/mL (≈ 79.2 µM); diameter of the inhibition zone (DIZ) [23]: 15.2 mm
CCCCCCC(O)C/C=C\CCCCCCCc1nnc(Nc2ccccc2)s1 (configuration not stated)	21.6	22.9	6.25 (≈ 14.5 µM)	6.25 (≈ 14.5 µM)	6.25 (≈ 14.5 µM)	50 (≈ 116 µM)	12.5 (≈ 29.1 µM)	25 (≈ 58.2 µM)	12.5 (≈ 29.1 µM)	25 (≈ 58.2 µM)	12.5 (≈ 29.1 µM)	2	50 (≈ 116 µM)	25 (≈ 58.2 µM)	22.4	18.9	4	25.1	15.1	2	MIC [6]: 6.25 µg/mL (≈ 14.5 µM); diameter of the inhibition zone (DIZ) [10]: 29.2 mm; MBC [12]: 12.5 µg/mL (≈ 29.1 µM); MIC [14]: 6.5 µg/mL (≈ 15.1 µM); diameter of the inhibition zone (DIZ) [15]: 22.7 mm; MIC [16]: 6.25 µg/mL (≈ 14.5 µM); MBC [19]: 12.5 µg/mL (≈ 29.1 µM); MBC [20]: 12.5 µg/mL (≈ 29.1 µM); MBC [22]: 12.5 µg/mL (≈ 29.1 µM); diameter of the inhibition zone (DIZ) [23]: 25.5 mm
COC1=CC(=O)C[C@@H](C)[C@]12Oc1c(Cl)c(OC)cc(OC)c1C2=O [GRISEOFULVIN]	–	–	–	–	–	12.5 (≈ 35.4 µM)	6.25 (≈ 17.7 µM)	12.5 (≈ 35.4 µM)	6.25 (≈ 17.7 µM)	12.5 (≈ 35.4 µM)	6.25 (≈ 17.7 µM)	2	12.5 (≈ 35.4 µM)	6.25 (≈ 17.7 µM)	27	24	2	30	20	2	Ratio [13]: 2
